Assay results reported in ChEMBL document CHEMBL5223168, “Using Imidazo[2,1-b][1,3,4]thiadiazol Skeleton to Design and Synthesize Novel MNK Inhibitors” (ACS Med Chem Lett, 2023).
Active and inactive are the calls of the source. The calls are words filed in the database; no cut-off is given here.

Legend:
[1] = system: A549; experiment: Induction of cell cycle arrest in human A549 cells assessed as accumulation of cells at G0/G1 phase at 5 uM incubated for 20 hrs by propidium iodide staining based flow cytometry (Rvb=70.9%); format: functional
[2] = system: MEF; experiment: Inhibition of MNK in MNK1 knockout mouse MEF cells assessed as inhibition of eIF4E phosphorylation at 1 uM incubated for 2 hrs by Western blot analysis; format: cell-based
Outline: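 MEFs lacking MNK1 or MNK2 (wild-type for comparison) treated 2 h at indicated concentrations; lysates immunoblotted for p-eIF4E, which reflects the remaining MNK isoform; quantified from three independent experiments, SEM.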

[3] = target: MAP kinase-interacting serine/threonine-protein kinase 2 (Homo sapiens, UniProt Q9HBH9); experiment: Inhibition of MNK2 (unknown origin) incubated for 60 mins using CREB as substrate in presence of ATP by LANCE Ultra kinase assay
Sequence of MAP kinase-interacting serine/threonine-protein kinase 2 (Q9HBH9 whole entry): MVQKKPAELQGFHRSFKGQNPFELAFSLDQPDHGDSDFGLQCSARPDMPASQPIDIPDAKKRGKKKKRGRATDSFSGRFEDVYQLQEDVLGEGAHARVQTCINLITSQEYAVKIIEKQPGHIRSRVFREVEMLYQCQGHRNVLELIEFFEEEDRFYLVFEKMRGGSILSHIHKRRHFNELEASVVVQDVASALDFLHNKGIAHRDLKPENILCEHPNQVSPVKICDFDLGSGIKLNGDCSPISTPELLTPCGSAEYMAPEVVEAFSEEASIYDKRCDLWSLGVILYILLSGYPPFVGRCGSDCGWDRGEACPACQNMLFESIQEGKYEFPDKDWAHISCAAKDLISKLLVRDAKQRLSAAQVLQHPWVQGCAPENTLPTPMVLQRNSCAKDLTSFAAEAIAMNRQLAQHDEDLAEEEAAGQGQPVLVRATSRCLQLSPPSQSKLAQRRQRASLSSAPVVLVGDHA

[4] = system: MDA-MB-231; experiment: Inhibition of colony formation in human MDA-MB-231 cells at 1 to 5 uM measured after 10 days by crystal violet staining based clonogenic assay; format: functional, cell-based; conditions: dose 1-5 µM, time 10.0 day
Outline: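 Clonogenic assay over 10 days; cells treated with DMSO vehicle or compound at indicated concentrations, plates scanned and colonies quantified from three independent experiments.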

[5] = target: mTORC1 (Homo sapiens) (UniProt P42345+Q8N122+Q9BVC4); experiment: Inhibition of mTORC1 in human LNCaP C4-2B cells assessed as inhibition of phosphorylation of S6K at Thr389 at 5 uM incubated for 2 hrs by Western blot analysis; format: cell-based
Sequence of mTORC1 (Homo sapiens) (Q8N122 whole entry, looked up, other chains not shown): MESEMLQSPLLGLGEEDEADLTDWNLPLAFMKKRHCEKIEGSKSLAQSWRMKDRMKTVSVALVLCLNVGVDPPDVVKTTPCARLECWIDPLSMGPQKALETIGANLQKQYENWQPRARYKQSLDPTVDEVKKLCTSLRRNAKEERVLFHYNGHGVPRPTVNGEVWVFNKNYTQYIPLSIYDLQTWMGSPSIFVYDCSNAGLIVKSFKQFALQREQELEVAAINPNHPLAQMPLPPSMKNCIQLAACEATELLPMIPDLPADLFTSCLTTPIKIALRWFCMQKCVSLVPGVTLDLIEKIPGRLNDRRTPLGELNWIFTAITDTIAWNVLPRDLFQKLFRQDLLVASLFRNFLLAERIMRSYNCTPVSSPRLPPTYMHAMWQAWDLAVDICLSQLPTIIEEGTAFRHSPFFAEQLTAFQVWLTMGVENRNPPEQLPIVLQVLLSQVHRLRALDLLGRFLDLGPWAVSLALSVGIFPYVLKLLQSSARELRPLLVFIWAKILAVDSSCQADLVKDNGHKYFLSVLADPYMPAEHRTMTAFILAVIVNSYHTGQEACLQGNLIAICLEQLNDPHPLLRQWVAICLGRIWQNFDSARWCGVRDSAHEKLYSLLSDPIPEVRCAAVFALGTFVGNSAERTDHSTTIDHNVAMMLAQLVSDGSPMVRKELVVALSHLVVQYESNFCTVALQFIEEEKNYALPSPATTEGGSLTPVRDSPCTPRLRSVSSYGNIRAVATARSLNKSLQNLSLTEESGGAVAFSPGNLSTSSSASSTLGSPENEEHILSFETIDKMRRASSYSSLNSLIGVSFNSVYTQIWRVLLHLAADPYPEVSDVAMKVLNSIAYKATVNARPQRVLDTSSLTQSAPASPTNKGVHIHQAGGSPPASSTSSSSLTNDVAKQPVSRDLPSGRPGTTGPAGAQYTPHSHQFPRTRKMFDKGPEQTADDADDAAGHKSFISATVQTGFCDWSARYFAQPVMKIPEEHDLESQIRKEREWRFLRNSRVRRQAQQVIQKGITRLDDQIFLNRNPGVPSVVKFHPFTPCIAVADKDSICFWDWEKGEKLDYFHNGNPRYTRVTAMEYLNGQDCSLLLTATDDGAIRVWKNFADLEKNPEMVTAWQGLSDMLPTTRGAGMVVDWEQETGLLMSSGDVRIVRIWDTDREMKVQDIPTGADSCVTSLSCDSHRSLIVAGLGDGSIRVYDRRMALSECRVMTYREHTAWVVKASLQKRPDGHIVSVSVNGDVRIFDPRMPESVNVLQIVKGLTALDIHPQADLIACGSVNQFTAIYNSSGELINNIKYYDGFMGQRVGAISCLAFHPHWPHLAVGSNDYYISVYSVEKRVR
Sequence of mTORC1 (Homo sapiens) (Q9BVC4 whole entry, looked up, other chains not shown): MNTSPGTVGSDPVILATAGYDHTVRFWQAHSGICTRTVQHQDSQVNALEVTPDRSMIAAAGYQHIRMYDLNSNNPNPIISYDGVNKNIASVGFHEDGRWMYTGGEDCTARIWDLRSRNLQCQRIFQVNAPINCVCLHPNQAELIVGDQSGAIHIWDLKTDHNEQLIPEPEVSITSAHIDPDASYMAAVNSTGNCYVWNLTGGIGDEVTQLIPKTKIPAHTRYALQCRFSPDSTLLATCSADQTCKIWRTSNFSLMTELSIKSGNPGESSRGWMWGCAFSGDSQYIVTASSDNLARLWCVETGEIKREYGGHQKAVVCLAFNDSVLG
Outline: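 C4-2B prostate cancer cells treated with inhibitor; lysates probed by Western blot for p-eIF4E, p-S6K (Thr389), p-rpS6 (Ser240/244) and p-AKT (Ser473).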

[6] = system: MDA-MB-231; experiment: Induction of cell cycle arrest in human MDA-MB-231 cells assessed as decrease in cyclin B1 level at 5 uM incubated for 24 hrs by Western blot analysis; format: functional, cell-based
Outline: (§1)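 A549 and MDA-MB-231 cells treated 24 h with 5 μM; lysates resolved by SDS-PAGE and immunoblotted for cyclin B1, cyclin D3 and MMP-3.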

[7] = system: MDA-MB-231; experiment: Induction of cell cycle arrest in human MDA-MB-231 cells assessed as decrease in cyclin D3 level at 5 uM incubated for 24 hrs by Western blot analysis; format: functional, cell-based; outline: as §1
[8] = Tmax in mouse at 50 mg/kg, po and measured upto 24 hrs; format: ADME, organism-based; conditions: in vivo
[9] = system: A549; experiment: Antitumor activity against human A549 cells xenografted in BALB/C nude mouse assessed as T/C ratio at 150 mg/kg, po QD for 14 days; format: functional; conditions: time 14 day
Outline: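 A549 xenografts in nude mice; compound given orally once daily at 75 or 150 mg/kg for 14 days, irinotecan reference at 3 mg/kg; tumor growth tracked as T/C ratio (relative tumor proliferation rate); body weight monitored.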

IC50 [3]: 8.6 nM | inhibition [5]: inactive | Tmax [8]: 1 h
SMILES: CN1CCN(C(=O)c2ccc(-c3nn4c(-c5ccc(C#N)cc5)cnc4s3)cc2)CC1
Activity [1]: 91.4% | inhibition [2]: Active | inhibition [4]: Dose-Dependent Effect | Activity [6]: Active | Activity [7]: Active | T/C [9]: 0.5
